Legend:
[1] = Inhibition of porcine kidney leucyl aminopeptidase; set-up: species or system Sus scrofa
Plasmodium falciparum [2] = test: Antimalarial activity against Plasmodium falciparum 3D7 infected in O-positive human erythrocytes after 72 hrs; type: functional, organism-based; conditions: 3D7, 72 h
Procedure, shortened: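 Asynchronous asexual blood-stage P. falciparum 3D7 were cultured in O+ erythrocytes and exposed to compounds for 72 h. Growth was read by the spectrophotometric parasite lactate dehydrogenase absorbance assay. IC50 values were determined graphically from dose-response curves.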

Aminopeptidase N = molecular target: T1, Aminopeptidase N (Sus scrofa, UniProt P15145); test: Inhibition of pig kidney microsomal aminopeptidase N
T1 sequence (P15145 whole entry): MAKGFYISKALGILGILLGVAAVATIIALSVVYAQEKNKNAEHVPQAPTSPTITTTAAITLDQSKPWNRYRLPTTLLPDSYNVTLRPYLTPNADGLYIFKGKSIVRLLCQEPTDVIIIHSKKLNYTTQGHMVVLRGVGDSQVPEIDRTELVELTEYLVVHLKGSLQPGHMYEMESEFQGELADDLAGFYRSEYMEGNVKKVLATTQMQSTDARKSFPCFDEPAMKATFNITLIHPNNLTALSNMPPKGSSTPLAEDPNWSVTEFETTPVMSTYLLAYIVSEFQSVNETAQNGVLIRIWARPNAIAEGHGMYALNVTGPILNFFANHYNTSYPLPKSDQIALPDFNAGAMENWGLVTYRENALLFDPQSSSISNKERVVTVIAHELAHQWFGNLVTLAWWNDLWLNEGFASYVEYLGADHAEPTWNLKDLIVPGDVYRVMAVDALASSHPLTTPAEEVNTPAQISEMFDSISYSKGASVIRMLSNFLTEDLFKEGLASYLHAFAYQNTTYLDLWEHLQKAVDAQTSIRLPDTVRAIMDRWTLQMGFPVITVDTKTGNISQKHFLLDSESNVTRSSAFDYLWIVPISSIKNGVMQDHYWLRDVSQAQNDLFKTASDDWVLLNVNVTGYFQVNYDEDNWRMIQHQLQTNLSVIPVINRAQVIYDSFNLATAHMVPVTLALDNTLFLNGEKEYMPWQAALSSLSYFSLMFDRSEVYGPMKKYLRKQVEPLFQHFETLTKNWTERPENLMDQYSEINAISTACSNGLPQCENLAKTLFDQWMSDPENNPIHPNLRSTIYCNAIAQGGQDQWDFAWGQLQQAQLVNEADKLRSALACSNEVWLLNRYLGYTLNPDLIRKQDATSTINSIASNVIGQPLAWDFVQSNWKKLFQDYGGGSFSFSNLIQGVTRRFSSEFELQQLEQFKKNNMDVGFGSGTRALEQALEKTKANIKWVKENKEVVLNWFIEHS

Plasmodium falciparum [3] = test: Inhibition of alanyl aminopeptidase activity in Plasmodium falciparum 3D7 at 0.1 uM using Ala-AMC as a substrate by spectrophotometer
Procedure, shortened: (§1)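 Cytosolic extract came from free parasites released from infected erythrocytes, then three freeze-thaw cycles and centrifugation at 12,000 x g, 4°C, 20 min. Extract (25 µg/ml final) was preincubated with 0.1 or 10 µM inhibitor in 50 mM Tris-Cl pH 8.0, with or without 1 mM CoCl2, for 15 min at 37°C. Leu-AMC or Ala-AMC (10 µM final) was added. AMC release was read over 30 min (ex 370/em 440 nm).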

[4] = molecular target: T2, Leucine aminopeptidase (Plasmodium falciparum 3D7) (UniProt Q8IL11); test: Inhibition of leucyl aminopeptidase activity in Plasmodium falciparum 3D7 harboring tPfAP-M17 gene at 0.1 uM using Leu-AMC as a substrate by spectrophotometer in presence of 1 mM CoCl2
T2 sequence (whole entry): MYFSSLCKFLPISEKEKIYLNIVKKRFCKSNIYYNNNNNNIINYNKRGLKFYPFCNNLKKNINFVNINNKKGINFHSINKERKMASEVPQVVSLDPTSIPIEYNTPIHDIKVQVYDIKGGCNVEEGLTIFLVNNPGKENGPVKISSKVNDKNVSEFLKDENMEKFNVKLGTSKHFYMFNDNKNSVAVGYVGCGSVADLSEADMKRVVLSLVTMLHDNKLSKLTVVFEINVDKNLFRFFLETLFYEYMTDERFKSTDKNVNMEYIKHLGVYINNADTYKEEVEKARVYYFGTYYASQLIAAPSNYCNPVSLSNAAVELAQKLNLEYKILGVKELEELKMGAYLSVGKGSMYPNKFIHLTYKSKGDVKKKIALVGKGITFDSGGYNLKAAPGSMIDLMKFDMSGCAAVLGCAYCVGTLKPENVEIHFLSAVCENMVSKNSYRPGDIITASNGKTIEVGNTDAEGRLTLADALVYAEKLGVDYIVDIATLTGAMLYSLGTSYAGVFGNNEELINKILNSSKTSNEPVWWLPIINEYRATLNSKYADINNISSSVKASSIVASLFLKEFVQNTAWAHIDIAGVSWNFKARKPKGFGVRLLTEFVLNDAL

[5] = molecular target: T2, Leucine aminopeptidase (Plasmodium falciparum 3D7); test: Inhibition of leucyl aminopeptidase activity in Plasmodium falciparum 3D7 at 10 uM using Leu-AMC as a substrate by spectrophotometer; procedure, shortened: as §1
[6] = molecular target: T2, Leucine aminopeptidase (Plasmodium falciparum 3D7); test: Inhibition of leucyl aminopeptidase activity in Plasmodium falciparum 3D7 at 0.1 uM using Leu-AMC as a substrate by spectrophotometer in presence of 1 mM CoCl2
[7] = molecular target: T2, Leucine aminopeptidase (Plasmodium falciparum 3D7); test: Inhibition of leucyl aminopeptidase activity in Plasmodium falciparum 3D7 at 0.1 uM using Leu-AMC as a substrate by spectrophotometer; procedure, shortened: as §1
[8] = molecular target: T2, Leucine aminopeptidase (Plasmodium falciparum 3D7); test: Inhibition of leucyl aminopeptidase activity in Plasmodium falciparum 3D7 at 10 uM using Leu-AMC as a substrate by spectrophotometer in presence of 1 mM CoCl2
Plasmodium falciparum [9] = test: Inhibition of alanyl aminopeptidase activity in Plasmodium falciparum 3D7 at 10 uM using Ala-AMC as a substrate by spectrophotometer; procedure, shortened: as §1

Compound | Ki [1] | IC50 (Plasmodium falciparum [2]) | Ki (Aminopeptidase N) | inhibition at 0.1 µM (Plasmodium falciparum [3]) | inhibition [4] | inhibition [5] | inhibition [6] | inhibition [7] | inhibition [8] | inhibition at 10 µM (Plasmodium falciparum [9])
NC(CCC1CCCCC1)P(=O)(O)O (racemic) | 210 nM | 15 µM | 37.1 µM | 13% | 67% | 94% | 43% | 17% | 91% | 94%
NC(CCCCc1ccccc1)P(=O)(O)O (racemic) | 330 nM | 22 µM | 3.69 µM | 28% | 61% | 97% | 25% | 28% | 92% | 97%
NC(CCCC1CCCCC1)P(=O)(O)O (racemic) | 9570 nM | 14 µM | 41.6 µM | 15% | 34% | 95% | 51% | 17% | 91% | 95%
